Reference: ChEMBL document CHEMBL4609978, “Synthesis and evaluation of 2'-dihalo ribonucleotide prodrugs with activity against hepatitis C virus” (Bioorg Med Chem, 2020)
Values after ≈ are worked out from the molar mass of the structure shown.

system: not listed separately; assay: Stability in human plasma assessed as parent compound remaining after 4 hrs; assay type: ADME, cell-free; conditions: read-out: Stability
In short: (§1)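 Prodrug incubated 4 h at 37 °C in dog or human plasma; result given as percent parent remaining.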

SMILES | remaining at 4 h
CCOC(=O)C(C)(C)N[P@](=O)(OC[C@H]1O[C@@H](n2ccc(=O)[nH]c2=O)[C@@](F)(Br)[C@@H]1O)Oc1ccccc1 | 98%

system: not listed separately; assay: Prodrug conversion in Beagle dog liver assessed as increase in nucleotide triphosphate level at 5 mg/kg, po co-dosed with 5 mg/kg sofosbuvir measured after 4 hrs by LC-MS/MS analysis relative to sofosbuvir; assay type: ADME, organism-based, Canis lupus familiaris; conditions: in vivo
In short: (§2)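 Beagle dogs (3 per time point) given single oral prodrug 5 mg/kg in EtOH:PEG-400:Phosal 53 MCT (10:30:60, w/w), cassette-dosed with sofosbuvir 5 mg/kg as internal standard; liver biopsies at 4 or 24 h, flash frozen, triphosphate measured by LC-MS/MS.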

SMILES | fold change (FC)
CCOC(=O)C(C)(C)N[P@](=O)(OC[C@H]1O[C@@H](n2ccc(=O)[nH]c2=O)[C@@](F)(Br)[C@@H]1O)Oc1ccccc1 | 5 to 6

system: not listed separately; assay: Unbound drug level in human plasma; assay type: ADME, cell-free; conditions: not given

SMILES | fraction unbound
CCOC(=O)C(C)(C)N[P@](=O)(OC[C@H]1O[C@@H](n2ccc(=O)[nH]c2=O)[C@@](F)(Br)[C@@H]1O)Oc1ccccc1 | 0.473

system: not listed separately; assay: Prodrug conversion in Beagle dog liver assessed as nucleotide triphosphate level at 1 mg/kg, po qd for 4 days co-dosed with 5 mg/kg sofosbuvir and measured at 24 hrs post-last dose by LC-MS/MS analysis; assay type: ADME, organism-based, Canis lupus familiaris; conditions: in vivo
In short: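 Beagle dogs (3 per time point) dosed orally once daily for 4 days with prodrug (1 or 5 mg/kg) in EtOH:PEG-400:Phosal 53 MCT (10:30:60, w/w) together with sofosbuvir 5 mg/kg; liver biopsy 24 h after final dose, flash frozen, triphosphate by LC-MS/MS.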

SMILES | Drug metabolism
CCOC(=O)C(C)(C)N[P@](=O)(OC[C@H]1O[C@@H](n2ccc(=O)[nH]c2=O)[C@@](F)(Br)[C@@H]1O)Oc1ccccc1 | 10.7 µM

system: Hepatitis C virus; assay: Antiviral activity against HCV genotype 1b Con1 infected in human HuH7 replicon cells assessed as inhibition of viral replication after 3 days by luciferase reporter gene assay; assay type: functional, organism-based, Hepacivirus hominis; conditions: subtype 1b Con1, Huh-7, 72 h
In short: (§3)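 Stable subgenomic replicon cell lines (genotype 1a-H77 or 1b-Con1) carrying a luciferase reporter; compounds added in DMEM with 5% FBS, cells incubated 3 days with or without compound, then lysed and luciferase activity read; EC50 from nonlinear regression fit to 4-parameter logistic equation.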

SMILES | EC50
CCOC(=O)C(C)(C)N[P@](=O)(OC[C@H]1O[C@@H](n2ccc(=O)[nH]c2=O)[C@@](F)(Br)[C@@H]1O)Oc1ccccc1 | 434 nM

system: not listed separately; assay: Prodrug conversion in Beagle dog liver assessed as nucleotide triphosphate level at 5 mg/kg, po co-dosed with 5 mg/kg sofosbuvir measured after 24 hrs by LC-MS/MS analysis; assay type: ADME, organism-based, Canis lupus familiaris; conditions: in vivo; in short: as §2

SMILES | Drug metabolism
CCOC(=O)C(C)(C)N[P@](=O)(OC[C@H]1O[C@@H](n2ccc(=O)[nH]c2=O)[C@@](F)(Br)[C@@H]1O)Oc1ccccc1 | 6.64 µM

system: not listed separately; assay: Stability in dog plasma assessed as parent compound remaining after 4 hrs; assay type: ADME, cell-free, Canis lupus familiaris; conditions: read-out: Stability; in short: as §1

SMILES | remaining at 4 h
CCOC(=O)C(C)(C)N[P@](=O)(OC[C@H]1O[C@@H](n2ccc(=O)[nH]c2=O)[C@@](F)(Br)[C@@H]1O)Oc1ccccc1 | 100%

system: not listed separately; assay: Intrinsic clearance in human hepatocytes; assay type: ADME, cell-based, Hepatocyte; conditions: read-out: CLH (converted)

SMILES | CLint scaled
CCOC(=O)C(C)(C)N[P@](=O)(OC[C@H]1O[C@@H](n2ccc(=O)[nH]c2=O)[C@@](F)(Br)[C@@H]1O)Oc1ccccc1 | 132 mL/min/kg

system: not listed separately; assay: Prodrug conversion in Beagle dog liver assessed as nucleotide triphosphate level at 5 mg/kg, po administered as single dose measured after 4 hrs by LC-MS/MS analysis; assay type: ADME, organism-based, Canis lupus familiaris; conditions: in vivo

SMILES | Drug metabolism
CCOC(=O)C(C)(C)N[P@](=O)(OC[C@H]1O[C@@H](n2ccc(=O)[nH]c2=O)[C@@](F)(Br)[C@@H]1O)Oc1ccccc1 | 43.3 µM

system: not listed separately; assay: Unbound drug level in dog plasma; assay type: ADME, cell-free, Canis lupus familiaris; conditions: not given

SMILES | fraction unbound
CCOC(=O)C(C)(C)N[P@](=O)(OC[C@H]1O[C@@H](n2ccc(=O)[nH]c2=O)[C@@](F)(Br)[C@@H]1O)Oc1ccccc1 | 0.317

system: Hepatitis C virus; assay: Antiviral activity against HCV genotype 1b Con1 over expressing CES1 infected in human HuH7 replicon cells assessed as inhibition of viral replication after 3 days by luciferase reporter gene assay; assay type: functional, organism-based, Hepacivirus hominis; conditions: subtype 1b Con1, Huh-7, 72 h

SMILES | EC50
CCOC(=O)C(C)(C)N[P@](=O)(OC[C@H]1O[C@@H](n2ccc(=O)[nH]c2=O)[C@@](F)(Br)[C@@H]1O)Oc1ccccc1 | 69 nM

system: not listed separately; assay: Prodrug conversion in Beagle dog liver assessed as nucleotide triphosphate level at 5 mg/kg, po co-dosed with 5 mg/kg sofosbuvir measured after 4 hrs by LC-MS/MS analysis; assay type: ADME, organism-based, Canis lupus familiaris; conditions: in vivo; in short: as §2

SMILES | Drug metabolism
CCOC(=O)C(C)(C)N[P@](=O)(OC[C@H]1O[C@@H](n2ccc(=O)[nH]c2=O)[C@@](F)(Br)[C@@H]1O)Oc1ccccc1 | 7 µM

system: not listed separately; assay: Prodrug conversion in human primary hepatocytes assessed as increase in nucleotide triphosphate level at 100 uM incubated for 4 hrs followed by compound wash-out for 20 hrs and measured following 4 hrs incubation period by LC-MS/MS analysis relative to sofosbuvir; assay type: ADME, cell-based, Hepatocyte; conditions: not given

SMILES | fold change (FC)
CCOC(=O)C(C)(C)N[P@](=O)(OC[C@H]1O[C@@H](n2ccc(=O)[nH]c2=O)[C@@](F)(Br)[C@@H]1O)Oc1ccccc1 | 30 to 40

system: not listed separately; assay: Prodrug conversion in Beagle dog liver assessed as nucleotide triphosphate level at 5 mg/kg, po administered as single dose measured after 24 hrs by LC-MS/MS analysis; assay type: ADME, organism-based, Canis lupus familiaris; conditions: in vivo

SMILES | Drug metabolism
CCOC(=O)C(C)(C)N[P@](=O)(OC[C@H]1O[C@@H](n2ccc(=O)[nH]c2=O)[C@@](F)(Br)[C@@H]1O)Oc1ccccc1 | 42.7 µM

system: not listed separately; assay: Prodrug conversion in human primary hepatocytes assessed as nucleotide triphosphate level at 100 uM incubated for 4 hrs followed by compound wash-out for 20 hrs and measured following 4 hrs incubation period by LC-MS/MS analysis; assay type: ADME, cell-based, Hepatocyte; conditions: not given
In short: (§4)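 Cryopreserved primary human hepatocytes plated ~55,000 viable cells/well on collagen, medium changed after 4–6 h to Williams E maintenance medium with Geltrex 0.35 mg/mL, overnight at 37 °C; prodrug 100 µM for 4 h, then washed; second plate held a further 20 h drug-free; cells washed with ice-cold HBSS, triphosphate measured by LC-MS/MS at 4 or 24 h.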

SMILES | Drug metabolism
CCOC(=O)C(C)(C)N[P@](=O)(OC[C@H]1O[C@@H](n2ccc(=O)[nH]c2=O)[C@@](F)(Br)[C@@H]1O)Oc1ccccc1 | 3600 µM

system: not listed separately; assay: Prodrug conversion in Beagle dog liver assessed as increase in nucleotide triphosphate level at 5 mg/kg, po co-dosed with 5 mg/kg sofosbuvir measured after 24 hrs by LC-MS/MS analysis relative to sofosbuvir; assay type: ADME, organism-based, Canis lupus familiaris; conditions: in vivo; in short: as §2

SMILES | fold change (FC)
CCOC(=O)C(C)(C)N[P@](=O)(OC[C@H]1O[C@@H](n2ccc(=O)[nH]c2=O)[C@@](F)(Br)[C@@H]1O)Oc1ccccc1 | 5 to 6

system: Hepatitis C virus; assay: Antiviral activity against HCV genotype 1a H77 infected in human HuH7 replicon cells assessed as inhibition of viral replication after 3 days by luciferase reporter gene assay; assay type: functional, organism-based, Hepacivirus hominis; conditions: subtype 1a H77, Huh-7, 72 h; in short: as §3

SMILES | EC50
CCOC(=O)C(C)(C)N[P@](=O)(OC[C@H]1O[C@@H](n2ccc(=O)[nH]c2=O)[C@@](F)(Br)[C@@H]1O)Oc1ccccc1 | 259 nM

system: not listed separately; assay: Distribution coefficient, logD of compound by HT-LCMS analysis; assay type: physicochemical; conditions: octanol/water

SMILES | logD
CCOC(=O)C(C)(C)N[P@](=O)(OC[C@H]1O[C@@H](n2ccc(=O)[nH]c2=O)[C@@](F)(Br)[C@@H]1O)Oc1ccccc1 | 2.86

system: not listed separately; assay: Prodrug conversion in human primary hepatocytes assessed as nucleotide triphosphate level at 100 uM incubated for 4 hrs and followed by compound washout for 20 hrs and measured following 24 hrs incubation period by LC-MS/MS analysis; assay type: ADME, cell-based, Hepatocyte; conditions: not given; in short: as §4

SMILES | Drug metabolism
CCOC(=O)C(C)(C)N[P@](=O)(OC[C@H]1O[C@@H](n2ccc(=O)[nH]c2=O)[C@@](F)(Br)[C@@H]1O)Oc1ccccc1 | 736 µM

system: not listed separately; assay: Intrinsic clearance in dog hepatocytes; assay type: ADME, cell-based, Canis lupus familiaris, Hepatocyte; conditions: read-out: CLH (converted)

SMILES | CLint scaled
CCOC(=O)C(C)(C)N[P@](=O)(OC[C@H]1O[C@@H](n2ccc(=O)[nH]c2=O)[C@@](F)(Br)[C@@H]1O)Oc1ccccc1 | 123 mL/min/kg

system: not listed separately; assay: Aqueous solubility of compound in pH 7.4 phosphate buffer; assay type: physicochemical; conditions: not given

SMILES | solubility
CCOC(=O)C(C)(C)N[P@](=O)(OC[C@H]1O[C@@H](n2ccc(=O)[nH]c2=O)[C@@](F)(Br)[C@@H]1O)Oc1ccccc1 | 519 µM (≈ 308 µg/mL)

system: not listed separately; assay: Prodrug conversion in Beagle dog liver assessed as nucleotide triphosphate level at 5 mg/kg, po qd for 4 days and measured at 24 hrs post-last dose by LC-MS/MS analysis; assay type: ADME, organism-based, Canis lupus familiaris; conditions: in vivo

SMILES | Drug metabolism
CCOC(=O)C(C)(C)N[P@](=O)(OC[C@H]1O[C@@H](n2ccc(=O)[nH]c2=O)[C@@](F)(Br)[C@@H]1O)Oc1ccccc1 | 8.18 µM
